Reference: BindingDB's records for doi:10.1016/j.bmcl.2005.10.070 (Pharmacopeia, 2005)
“And” between values parts separate entries of the source, which are not always exact repeats. Equal values may be shown once.

Target: Protein farnesyltransferase subunit beta/geranylgeranyltransferase type-1 subunit alpha (Mus musculus, UniProt Q61239+Q8K2I1)
Assay: Anchorage-independent growth of transformed NIH3T3 cells in soft agar
Procedure, shortened: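 Transformed NIH-3T3 cells grown in soft agar; colonies photographed by video camera and counted; IC50 calculated from colony counts.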

IC50: 5 nM and 5.2 nM
SMILES: O=C(NCCCn1ccnc1)C1CN(C2c3ccc(Cl)cc3CCc3cc(Br)cnc32)CCN1C(=O)NC1CCCCC1 (stereo unspecified) [4-(3-bromo-8-chloro-6,11-dihydro-5H-benzo[5,6]cyclohepta[1,2-b]pyridin-11-yl)-piperazine-1,2-dicarboxylicacid 1-cyclohexylamide 2-[(3-imidazol-1-yl-propyl)-amide]]
